Consider 22 compounds from ChEMBL document CHEMBL1949507, “Synthesis and biological evaluation of [6]-gingerol analogues as transient receptor potential channel TRPV1 and TRPA1 modulators” (Bioorg Med Chem Lett, 2012).

Holding throughout (format): functional, cell-based
Assay [1] addresses T1, Transient receptor potential cation channel subfamily A member 1 (Rattus norvegicus, UniProt Q6RI86). Put plainly: Antagonist activity at rat TRPA1 ion channel expressed in HEK293 cells assessed as inhibition of AITC-induced calcium influx incubated for 5 mins prior to AITC-induction by fluo-4-AM-based fluorimetry. In a few lines: (§1)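 Stably transfected HEK293 (human TRPV1 or rat TRPA1) were loaded with Fluo-4-AM, washed in Tyrode's buffer and read by spectrofluorimetry (ex 488/em 516 nm). […] Inhibition of the agonist-evoked [Ca2+]i rise was recorded, giving IC50.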

Assay [2] has as its target T2, Transient receptor potential cation channel subfamily V member 1 (Homo sapiens, UniProt Q8NER1). Put plainly: Agonist activity at human TRPV1 ion channel expressed in HEK293 cells assessed as calcium influx by fluo-4-Am-based fluorimetry relative to ionomycin.
For assay [3], the target named is Transient receptor potential cation channel subfamily A member 1 (Rattus norvegicus) (UniProt Q6RI86). Briefly: Agonist activity at rat TRPA1 ion channel expressed in HEK293 cells assessed as calcium influx by fluo-4-Am-based fluorimetry relative to allyl isothiocyanate.
Sequence of Transient receptor potential cation channel subfamily A member 1 (Rattus norvegicus) (Q6RI86 whole entry): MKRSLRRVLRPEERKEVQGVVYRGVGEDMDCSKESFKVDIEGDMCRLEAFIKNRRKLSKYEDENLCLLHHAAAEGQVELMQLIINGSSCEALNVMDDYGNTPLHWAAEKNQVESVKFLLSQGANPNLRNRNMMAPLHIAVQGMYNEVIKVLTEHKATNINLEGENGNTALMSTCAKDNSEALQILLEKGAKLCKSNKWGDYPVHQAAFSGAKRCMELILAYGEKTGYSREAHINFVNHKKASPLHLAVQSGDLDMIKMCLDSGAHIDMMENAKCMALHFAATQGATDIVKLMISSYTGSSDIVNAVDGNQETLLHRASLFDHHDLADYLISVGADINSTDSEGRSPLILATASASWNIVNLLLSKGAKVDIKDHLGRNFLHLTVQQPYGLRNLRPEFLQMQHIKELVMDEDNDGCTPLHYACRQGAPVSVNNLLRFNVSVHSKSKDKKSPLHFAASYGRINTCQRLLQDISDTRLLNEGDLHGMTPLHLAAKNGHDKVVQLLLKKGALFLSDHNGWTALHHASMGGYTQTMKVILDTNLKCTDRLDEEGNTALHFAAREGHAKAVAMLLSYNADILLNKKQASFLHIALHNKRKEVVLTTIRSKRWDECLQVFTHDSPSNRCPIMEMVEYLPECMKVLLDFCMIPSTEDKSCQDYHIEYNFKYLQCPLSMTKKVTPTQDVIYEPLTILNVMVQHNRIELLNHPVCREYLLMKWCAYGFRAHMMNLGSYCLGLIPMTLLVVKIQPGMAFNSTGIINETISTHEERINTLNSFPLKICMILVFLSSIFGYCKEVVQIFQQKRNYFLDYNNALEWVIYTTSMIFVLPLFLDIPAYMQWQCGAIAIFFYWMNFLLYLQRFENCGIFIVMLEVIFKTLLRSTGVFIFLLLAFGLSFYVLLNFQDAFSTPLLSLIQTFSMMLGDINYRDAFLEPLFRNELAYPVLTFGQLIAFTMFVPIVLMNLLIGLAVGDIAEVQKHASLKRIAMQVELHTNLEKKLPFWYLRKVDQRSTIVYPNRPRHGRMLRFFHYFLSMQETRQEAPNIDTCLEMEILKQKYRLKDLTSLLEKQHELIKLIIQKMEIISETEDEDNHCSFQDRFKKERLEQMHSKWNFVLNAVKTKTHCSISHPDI
Assay [4] has as its target T2, Transient receptor potential cation channel subfamily V member 1. Briefly: Antagonist activity at human TRPV1 ion channel expressed in HEK293 cells assessed as inhibition of capsaicin-induced calcium influx incubated for 5 mins prior to capsicin-induction by fluo-4-AM-based fluorimetry. In a few lines:
as §1

Assay [5] has the same target. Put plainly: Agonist activity at human TRPV1 ion channel expressed in HEK293 cells assessed as calcium influx by fluo-4-Am-based fluorimetry.
Assay [6] addresses T1, Transient receptor potential cation channel subfamily A member 1. Put plainly: Agonist activity at rat TRPA1 ion channel expressed in HEK293 cells assessed as calcium influx by fluo-4-Am-based fluorimetry.
Assay [7] concerns the target Transient receptor potential cation channel subfamily A member 1 (Rattus norvegicus) (UniProt Q6RI86). Briefly: Agonist activity at rat TRPA1 ion channel expressed in HEK293 cells assessed as calcium influx by fluo-4-Am-based fluorimetry relative to ionomycin. Put shortly: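 HEK293 cells stably transfected with rat TRPA1 cDNA, loaded with Fluo-4-AM in EMEM, washed twice in Tyrode's buffer and read in a spectrofluorimeter cuvette (ex 488 nm, em 516 nm). [Ca2+]i was measured before and after adding various concentrations of test compound. Responses in non-transfected wild-type HEK293 cells served as baseline and were subtracted from transfected-cell values.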

T1 sequence (Q6RI86 whole entry): as above
T2 sequence (Q8NER1 whole entry): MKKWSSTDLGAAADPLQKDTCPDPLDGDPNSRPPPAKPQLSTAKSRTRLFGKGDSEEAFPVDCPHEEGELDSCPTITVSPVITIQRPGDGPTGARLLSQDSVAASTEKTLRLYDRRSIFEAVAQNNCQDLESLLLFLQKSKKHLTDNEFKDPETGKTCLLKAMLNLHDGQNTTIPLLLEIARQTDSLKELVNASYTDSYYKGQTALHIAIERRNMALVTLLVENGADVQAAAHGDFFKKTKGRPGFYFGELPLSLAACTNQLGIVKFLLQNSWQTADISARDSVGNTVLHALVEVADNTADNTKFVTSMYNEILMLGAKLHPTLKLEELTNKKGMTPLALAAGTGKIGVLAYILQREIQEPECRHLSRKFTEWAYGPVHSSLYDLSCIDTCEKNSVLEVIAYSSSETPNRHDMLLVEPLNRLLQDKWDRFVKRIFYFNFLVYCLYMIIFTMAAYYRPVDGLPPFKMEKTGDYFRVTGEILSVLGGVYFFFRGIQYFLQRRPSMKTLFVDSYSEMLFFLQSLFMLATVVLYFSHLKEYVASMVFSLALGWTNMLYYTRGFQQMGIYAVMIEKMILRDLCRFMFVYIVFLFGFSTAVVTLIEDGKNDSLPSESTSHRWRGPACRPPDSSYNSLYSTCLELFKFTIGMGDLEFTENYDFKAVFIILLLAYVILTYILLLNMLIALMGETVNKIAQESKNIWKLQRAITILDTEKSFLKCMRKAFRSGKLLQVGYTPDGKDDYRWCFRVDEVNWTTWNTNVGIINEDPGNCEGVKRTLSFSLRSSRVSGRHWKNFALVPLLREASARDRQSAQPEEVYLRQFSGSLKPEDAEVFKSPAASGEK

Consider `O=C(CCc1ccccc1)CC(O)Cc1ccccc1` (stereo not given), for which the IC50 was 4.5 µM in assay [1] and over 50 µM in assay [4]. In addition, the Efficacy was under 10% in assay [2] and 17.5% in assay [3].
Consider `CC(C)c1cc(CCC(=O)CC(O)CCCCCCc2ccccc2)cc(C(C)C)c1O` (stereo not given), for which the IC50 in assay [1] was 11.1 µM; in assay [4] it was over 10 µM. Further, the Efficacy in assay [2] and in assay [3] was under 10% throughout.
Regarding `O=C(CCc1ccc(O)cc1)CC(O)CCCCCCc1ccccc1` (stereo not given), the values for the IC50 in assay [1] and in assay [4] were 15.8 µM and 9.4 µM, respectively. Also, the Efficacy in assay [2] is 43%; in assay [3] it was under 10%. Also, the EC50 in assay [5] worked out at 14.6 µM.
Regarding `CCCCCC(O)CC(=O)CCc1cc(C(C)C)c(O)c(C(C)C)c1` (stereo not given), the 50% inhibitory concentration (IC50) in assay [1] is 2.8 µM; in assay [4], over 50 µM. Further, in assay [6], the EC50 is 2.1 µM. In addition, the values for the Efficacy in assay [2] and in assay [3] were under 10% and 63.6%, respectively.
With `O=C(CCc1ccccc1)CC(O)CCCCCCc1ccccc1` (stereo not given), the Efficacy in assay [2] and in assay [3] was under 10% in each case. Further, the half-maximal inhibitory concentration (IC50) in assay [4] was over 10 µM.
`COc1cc(CNC(=O)CCCC/C=C/C(C)C)ccc1O`: the Efficacy in assay [3] is 100%.
Consider `Cc1cc(O)c(C(C)C)cc1CCC(=O)CC(O)Cc1ccccc1` (stereo not given), for which the half-maximal inhibitory concentration (IC50) in assay [1] is 39.7 µM; in assay [4], 35.3 µM. Further, the EC50 in assay [6] turned out to be 3.5 µM. Further, the results for the Efficacy in assay [2] and in assay [3] were under 10% and 51.3%, respectively.
As for `C=CCN=C=S`, in assay [7], the Efficacy was determined as 41.8%.
As to `O=C(CCc1ccc(O)cc1)CC(O)Cc1ccccc1` (stereo not given), the IC50 turned out to be 35.1 µM in assay [1] and 33.5 µM in assay [4]. Moreover, the EC50 was determined as 10.7 µM in assay [6] and 1 µM in assay [5]. For the same compound, the Efficacy in assay [2] was 10.8%; in assay [3] it was 131%.
Consider `CCCCCC(O)CC(=O)CCc1ccc(O)cc1` (stereo not given), for which the half-maximal inhibitory concentration (IC50) is 22.6 µM in assay [1] and 10.5 µM in assay [4]. The EC50 in assay [6] stood at 8.4 µM; in assay [5], 1.2 µM. Also, the Efficacy is 23.6% in assay [2] and 114% in assay [3].
`CC(C)c1cc(CCC(=O)CC(O)Cc2ccccc2)cc(C(C)C)c1O` (stereo not given): the Efficacy in assay [2] and in assay [3] was under 10% throughout. In assay [4], the half-maximal inhibitory concentration (IC50) was over 50 µM.
On to `CCCCCC(O)CC(=O)CCc1ccccc1` (stereo not given), for which the IC50 was 56.1 µM in assay [1] and over 50 µM in assay [4]. Further, the Efficacy in assay [2] and in assay [3] was under 10% each time.
For the compound `O=C(/C=C/CCCCCCc1ccccc1)CCc1ccc(O)cc1`, the concentration for half-maximal inhibition (IC50) amounted to 2.3 µM in assay [1] and 1.2 µM in assay [4]. The concentration giving a half-maximal response (EC50) in assay [6] is 2.2 µM; in assay [5], 0.1 µM. The Efficacy was 19.7% in assay [2] and 89.2% in assay [3].
In the case of `COc1cc(CCC(=O)CC(O)CCCCCCc2ccccc2)ccc1O` (stereo not given), the concentration for half-maximal inhibition (IC50) was determined as 38.2 µM in assay [1] and 0.11 µM in assay [4]. In addition, the Efficacy is 60% in assay [2] and under 10% in assay [3]. The EC50 in assay [5] came to 0.11 µM.
`CCCCCC(O)CC(=O)CCc1cc(C(C)C)c(O)cc1C` (stereo not given): the IC50 in assay [1] was found to be 3.9 µM; in assay [4] it was 4.8 µM. The concentration for a half-maximal effect (EC50) in assay [6] worked out at 1.1 µM. Moreover, the Efficacy in assay [2] is under 10%; in assay [3], 78.2%.
Take `O=C(CCc1ccc2c(c1)OCO2)CC(O)CCCCCCc1ccccc1` (stereo not given): the IC50 in assay [4] is over 10 µM.
For the compound `CCCCC/C=C/C(=O)CCc1ccc(O)c(OC)c1` [SHOGAOL], the values for the IC50 in assay [1] and in assay [4] were 16.7 µM and 0.29 µM, respectively. Besides, the concentration giving a half-maximal response (EC50) turned out to be 16 µM in assay [6] and 0.32 µM in assay [5]. Besides, the Efficacy in assay [2] was 79.2%; in assay [3] it was 91.1%.
Consider `O=C(CCc1ccc2c(c1)OCO2)CC(O)Cc1ccccc1` (stereo not given), for which the concentration for half-maximal inhibition (IC50) in assay [1] was 14.4 µM; in assay [4] it was over 50 µM. In addition, the Efficacy is under 10% in assay [2] and 16.5% in assay [3].
Consider `CCCCCC(O)CC(=O)CCc1ccc2c(c1)OCO2` (stereo not given), for which the IC50 in assay [1] and in assay [4] was over 100 µM throughout. The Efficacy in assay [2] and in assay [3] was under 10% throughout.
Turning to `COc1cc(CCC(=O)CC(O)Cc2ccccc2)ccc1O` (stereo not given), the results for the IC50 in assay [1] and in assay [4] were 97.8 µM and 13.2 µM, respectively. The figures for the Efficacy in assay [2] and in assay [3] were 56.9% and under 10%, respectively. The EC50 in assay [5] came to 14.3 µM.
As to `Cc1cc(O)c(C(C)C)cc1CCC(=O)CC(O)CCCCCCc1ccccc1` (stereo not given), the 50% inhibitory concentration (IC50) in assay [1] worked out at 14.3 µM; in assay [4] it was 1.3 µM. In addition, the figures for the 50% effective concentration (EC50) in assay [6] and in assay [5] were 22.1 µM and 0.5 µM, respectively. Besides, the figures for the Efficacy in assay [2] and in assay [3] were 33.5% and 163%, respectively.
For `CCCCCC(O)CC(=O)CCc1ccc(O)c(OC)c1` (racemic), the 50% inhibitory concentration (IC50) is over 100 µM in assay [1] and 5 µM in assay [4]. In addition, the half-maximal effective concentration (EC50) in assay [6] was found to be 10.4 µM; in assay [5], 3.3 µM. In addition, the results for the Efficacy in assay [2] and in assay [3] were 51.4% and 11.4%, respectively.
